Test results: ChEMBL document CHEMBL1121839, “Synthesis of spiro[isobenzofuran-1(3H),4'-piperidines] as potential central nervous system agents. 6. Synthesis, 13C NMR, and biological evaluation of cis- and trans-4-amino-3'-arylspiro[cyclohexane-1,1'(3'H)-isobenzofuran] derivatives” (1981)

Key:
Type in all cases: functional
Mus musculus = test: Inhibition of tetrabenazine-induced ptosis in mice following i.p. administration.; conditions: ip
How it was run: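 Male CD-1 mice, groups of five, received compound i.p.; tetrabenazine methanesulfonate 40 mg/kg i.p. followed 30 min later. After another 30 min, mice were housed singly and ptosis was scored (eyes closed 2, half open 1, open 0). ED50 and 95% confidence intervals came from linear regression of ptosis scores.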

Rattus norvegicus [1] = test: Percent potentiation of L-5-hydroxytryptophan-induced seizures (head-twitching) at 10 mg/kg i.p. in rats; conditions: route intraperitoneal
How it was run: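 Male Wistar rats, groups of six, got pargyline HCl 75 mg/kg s.c. 4 h before testing and test drug i.p. (10 mL/kg) 30 min before. L-5-hydroxytryptophan 1 mg/kg i.p. in distilled water was then given. Rats were observed 5 min later for head motion and coarse tremors; continuous forelimb clonus counted as potentiation, normalized as percent versus vehicle control.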

Rattus norvegicus [2] = test: Effective concentration required for potentiation of L-5-hydroxytryptophan-induced seizures (head-twitching) in rats (administered intraperitoneally); conditions: ip
How it was run: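 Male Wistar rats, groups of six, pretreated with pargyline HCl 75 mg/kg sc 4 h before testing. Test drug given ip (10 mL/kg) 30 min before testing, then L-5-hydroxytryptophan 1 mg/kg ip in distilled water. Head motion and coarse tremors were scored 5 min later, with continuous forelimb clonus counted as potentiation. Results are expressed as normalized percent potentiation versus vehicle control.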

Row | Compound | ED50 (Mus musculus) | Potentiation (Rattus norvegicus [1]) | ED50 (Rattus norvegicus [2])
1 | CN(C)[C@H]1CC[C@]2(CC1)OCc1ccccc12 | > 20 mg/kg | 0% | –
2 | CC1O[C@]2(CC[C@@H](N(C)C)CC2)c2ccccc21 (stereo not given in full) | 20 mg/kg | 0% | –
3 | CN[C@H]1CC[C@]2(CC1)OC(c1ccc(Cl)cc1)c1ccccc12 (stereo not given in full) | > 20 mg/kg | 0% | –
4 | CCCC1(c2ccccc2)O[C@]2(CC[C@@H](N(C)C)CC2)c2ccccc21 (stereo not given in full) | > 20 mg/kg | 0% | –
5 | CN(C)[C@H]1CC[C@@]2(CC1)OC(c1ccccc1)c1ccccc12 (stereo not given in full) | > 20 mg/kg | 0% | –
6 | CN[C@H]1CC[C@]2(CC1)OC(c1ccccc1)c1ccccc12 (stereo not given in full) | 2 mg/kg | 0% | –
7 | CN[C@H]1CC[C@]2(CC1)OC(c1ccc(F)cc1)c1ccccc12 (stereo not given in full) | 20 mg/kg | 0% | –
8 | CN[C@H]1CC[C@@]2(CC1)OC(c1ccccc1)c1ccccc12 (stereo not given in full) | > 20 mg/kg | 50% | –
9 | CN[C@H]1CC[C@]2(CC1)OC(c1ccccc1C)c1ccccc12 (stereo not given in full) | > 20 mg/kg | 50% | –
10 | Cc1ccccc1C1O[C@]2(CC[C@@H](N(C)C)CC2)c2ccccc21 (stereo not given in full) | > 20 mg/kg | 0% | –
11 | Cc1ccc(C2O[C@]3(CC[C@@H](N(C)C)CC3)c3ccccc32)cc1 (stereo not given in full) | > 20 mg/kg | 33% | –
12 | CCC1(c2ccccc2)O[C@]2(CC[C@@H](N(C)C)CC2)c2ccccc21 (stereo not given in full) | > 20 mg/kg | 0% | –
13 | CN(C)[C@H]1CC[C@]2(CC1)OC(c1ccc(Cl)cc1)c1ccccc12 (stereo not given in full) | > 20 mg/kg | 0% | –
14 | CN(C)[C@H]1CC[C@]2(CC1)OC(c1ccc(F)cc1)c1ccccc12 (stereo not given in full) | 8.4 mg/kg | 50% | –
15 | CN(C)[C@H]1CC[C@]2(CC1)OC(c1ccccc1)c1ccccc12 (stereo not given in full) | 3.7 mg/kg | 50% | –
16 | CN(C)[C@H]1CC[C@]2(CC1)OC(C)(c1ccccc1)c1ccccc12 (stereo not given in full) | > 20 mg/kg | 0% | –
17 | CN(C)CCC=C1c2ccccc2CCc2ccccc21 [AMITRIPTYLINE] | 1.5 mg/kg | – | 7.1 mg/kg
18 | CNCCCN1c2ccccc2CCc2ccccc21 [DESIPRAMINE] | 0.3 mg/kg | – | –
